“And” between values parts separate entries of the source, which are not always exact repeats. Equal entries are not always repeated. Blank lines part the entries; values can stand above or below the molecule they belong to.
Legend:
pooled HIM = assay: Phase I biotransformation of DB289 in pooled HIM; format: in vitro ADME, human; settings: for Phase I metabolite detection (HPLC/UV): 10 μM DB289, pooled HIM 0.2 mg/ml, NADPH, up to 120 min
In short: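 Test compound (10 μM) with pooled HIM (0.2 mg/ml) in 100 mM phosphate pH 7.4, 3.3 mM MgCl2. Equilibrated 5 min at 37°C, then started with 1 mM NADPH. Aliquots taken at 0, 15, 30 and 120 min were quenched in ice-cold acetonitrile and analysed by HPLC/UV. Metabolites were assigned by retention time against synthetic standards. Controls omitted NADPH, microsomal protein or substrate.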

[1] = Enzyme kinetics of M1 formation; format: in vitro ADME, human; settings: human
[2] = tested on: human intestinal microsomes (HIM); assay: Enzyme kinetics of M1 formation; format: in vitro ADME; settings: for KMapp(1): 5 min
[3] = Solubility in the incubation buffer; format: physicochemical; settings: highest concentration tested 25 μM
[4] = tested on: pooled HLM (human liver microsomes); settings: M1 formation, 0.02 mg/ml protein, 3 min, ref Wang et al., 2006; cited from earlier work
HLM = settings: panel of HLM; ref Wang et al., 2006; cited from earlier work
[5] = six healthy men, p.o. 14C-DB289, single-dose escalation; ref C. Olson, Immtech Pharmaceuticals Inc., personal communication; cited from earlier work
purified CYP4A11 = settings: higher for CYP4A11; ref Powell et al., 1998; cited from earlier work
recombinant CYP2J2 [6] = settings: ref Hashizume et al. (2002); cited from earlier work
[7] = tested on: P450 enzymes of pooled HIM (M1 formation from DB289); assay: Chemical inhibition of M1 formation in pooled HIM; format: biochemical, human
recombinant CYP3A4 = recombinant CYP3A4 (Homo sapiens, UniProt P08684); assay: Effect of α-NF on M1 formation by recombinant CYP3A4; format: biochemical; settings: recombinant CYP3A4 10 pmol/ml, 1 μM α-NF, 3 μM DB289, 15 min, P < 0.05
recombinant CYP2J2 [8] = target: T1, recombinant CYP2J2 (Homo sapiens, UniProt P51589); assay: Effect of α-NF on M1 formation by recombinant CYP2J2; format: biochemical; settings: recombinant CYP2J2 10 pmol/ml, 1 μM α-NF, 3 μM DB289, P < 0.05
T1 sequence (P51589 1-502): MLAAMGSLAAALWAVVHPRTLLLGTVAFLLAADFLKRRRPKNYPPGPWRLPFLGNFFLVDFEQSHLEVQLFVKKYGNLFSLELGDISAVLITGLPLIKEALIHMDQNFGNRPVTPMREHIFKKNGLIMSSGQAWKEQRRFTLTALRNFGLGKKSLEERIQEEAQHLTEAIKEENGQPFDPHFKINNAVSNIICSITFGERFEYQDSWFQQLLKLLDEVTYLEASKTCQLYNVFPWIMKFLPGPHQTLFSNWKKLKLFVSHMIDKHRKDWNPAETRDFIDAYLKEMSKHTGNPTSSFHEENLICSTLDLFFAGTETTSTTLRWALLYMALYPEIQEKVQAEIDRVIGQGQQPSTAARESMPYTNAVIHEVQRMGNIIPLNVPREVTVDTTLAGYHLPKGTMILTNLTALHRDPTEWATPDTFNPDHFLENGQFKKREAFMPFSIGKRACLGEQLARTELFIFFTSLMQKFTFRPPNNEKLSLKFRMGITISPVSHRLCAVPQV

recombinant CYP4F2 = target: T2, recombinant CYP4F2 (Homo sapiens, UniProt P78329); assay: Effect of α-NF on M1 formation by recombinant CYP4F2; format: biochemical; settings: recombinant CYP4F2, 1 μM α-NF, 3 μM DB289, P > 0.05
T2 sequence (P78329 5-520): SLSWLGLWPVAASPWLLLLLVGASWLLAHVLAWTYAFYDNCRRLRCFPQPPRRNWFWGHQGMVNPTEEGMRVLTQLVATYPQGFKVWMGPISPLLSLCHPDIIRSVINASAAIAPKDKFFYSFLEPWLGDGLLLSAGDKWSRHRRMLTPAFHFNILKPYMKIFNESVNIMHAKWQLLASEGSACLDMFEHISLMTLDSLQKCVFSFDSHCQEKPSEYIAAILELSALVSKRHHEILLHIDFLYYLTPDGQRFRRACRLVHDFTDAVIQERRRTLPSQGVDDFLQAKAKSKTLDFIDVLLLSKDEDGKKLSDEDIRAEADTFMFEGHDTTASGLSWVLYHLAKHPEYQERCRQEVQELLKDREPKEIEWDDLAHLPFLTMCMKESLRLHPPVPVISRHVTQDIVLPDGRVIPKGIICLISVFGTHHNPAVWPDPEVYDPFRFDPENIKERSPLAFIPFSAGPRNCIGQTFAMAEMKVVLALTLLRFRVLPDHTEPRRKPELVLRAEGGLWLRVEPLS

recombinant CYP4F3B = target: T3, recombinant CYP4F3B (Homo sapiens, UniProt Q08477); assay: Effect of α-NF on M1 formation by recombinant CYP4F3B; format: biochemical; settings: 1 μM α-NF, 3 μM DB289, P > 0.05
T3 sequence (Q08477 1-520 isoform Q08477-2): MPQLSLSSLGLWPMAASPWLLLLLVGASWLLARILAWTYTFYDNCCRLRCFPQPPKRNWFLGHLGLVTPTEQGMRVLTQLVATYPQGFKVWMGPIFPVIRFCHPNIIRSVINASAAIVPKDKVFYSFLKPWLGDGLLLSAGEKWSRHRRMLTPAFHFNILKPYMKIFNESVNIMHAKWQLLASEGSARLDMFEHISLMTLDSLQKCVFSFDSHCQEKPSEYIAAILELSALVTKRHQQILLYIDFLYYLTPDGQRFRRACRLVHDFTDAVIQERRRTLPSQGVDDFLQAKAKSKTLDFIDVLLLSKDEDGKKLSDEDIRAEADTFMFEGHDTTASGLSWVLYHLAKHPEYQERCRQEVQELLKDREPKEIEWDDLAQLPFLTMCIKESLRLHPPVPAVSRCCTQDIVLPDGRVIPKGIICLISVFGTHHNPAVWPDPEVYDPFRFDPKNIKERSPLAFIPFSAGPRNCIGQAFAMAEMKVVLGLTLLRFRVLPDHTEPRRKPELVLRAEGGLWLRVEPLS

pooled HLM = assay: Effect of α-NF on M1 formation by pooled HLM; format: biochemical, human; settings: 1 μM α-NF, 3 μM DB289, P > 0.05
[9] = M1 formation, HIM 3, 0.2 mg/ml protein
[10] = M1 formation, HIM 7, 0.2 mg/ml protein
[11] = M1 formation, HIM 30, 0.2 mg/ml protein
[12] = M1 formation, HIM 31, 0.2 mg/ml protein

Chain of recombinant CYP3A4 (P08684 whole entry): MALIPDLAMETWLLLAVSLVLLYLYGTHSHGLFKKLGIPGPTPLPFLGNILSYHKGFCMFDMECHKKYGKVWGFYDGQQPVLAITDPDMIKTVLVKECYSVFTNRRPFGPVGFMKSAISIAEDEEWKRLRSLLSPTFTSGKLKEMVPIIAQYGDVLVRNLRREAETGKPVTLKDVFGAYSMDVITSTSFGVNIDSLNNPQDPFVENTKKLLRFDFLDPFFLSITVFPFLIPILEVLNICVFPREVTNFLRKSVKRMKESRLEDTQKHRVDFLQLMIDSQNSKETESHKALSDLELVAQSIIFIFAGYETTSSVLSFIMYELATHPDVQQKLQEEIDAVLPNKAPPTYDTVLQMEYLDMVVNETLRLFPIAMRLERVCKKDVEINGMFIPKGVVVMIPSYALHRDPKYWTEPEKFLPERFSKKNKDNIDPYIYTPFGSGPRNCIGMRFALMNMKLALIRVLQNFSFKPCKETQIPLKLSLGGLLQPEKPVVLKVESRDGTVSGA

Structure (SMILES): CCCCC/C=C\C/C=C\C/C=C\C/C=C\CCCC(=O)O [arachidonic acid]
Km of 20-HETE formation, CYP4A11 relative to CYP4F2 (purified CYP4A11): 10 fold

Structure (SMILES): CC(C)(C)c1ccc(C(=O)CCCN2CCC(OC(c3ccccc3)c3ccccc3)CC2)cc1 [ebastine]
Km (recombinant CYP2J2 [6]): 1300 nM

Structure (SMILES): CCCCCCCCCCCC(=O)O [lauric acid]
inhibition of M1 formation ([7]; pooled HIM 0.2 mg/ml, 3 μM DB289, 5 min, inhibitor concentration as in Fig. 2A): lack of inhibition

Structure (SMILES): O=c1cc(-c2ccccc2)oc2c1ccc1ccccc12 [α-NF, α-naphthoflavone]
activation of M1 formation ([7]; different lot of pooled HIM, 1 μM α-NF, 3 μM DB289, P < 0.05): 34%
activation of M1 formation ([7]; pooled HIM, 3 μM DB289 (Fig. 2A)): 43%
activation of M1 formation (recombinant CYP3A4): 120%
activation of M1 formation (recombinant CYP2J2 [8]): 55%
effect on M1 formation (recombinant CYP4F2): not significant
effect on M1 formation (recombinant CYP4F3B): not significant
effect on M1 formation (pooled HLM): not significant

Second part, led by results:

Phase I metabolite detection (HPLC/UV) (pooled HIM): identified
fraction of M1 further metabolized (pooled HIM; within the first 15 min of incubation, 10 μM DB289, pooled HIM): Less than 10%
Structure (SMILES): CON=C(N)c1ccc(-c2ccc(-c3ccc(C(N)=NO)cc3)o2)cc1 [M1]

Phase I metabolite detection (HPLC/UV) (pooled HIM): not detected
Structure (SMILES): N=C(N)c1ccc(-c2ccc(-c3ccc(C(N)=NO)cc3)o2)cc1 [M4]

microsomal CLint ([1]; human intestinal microsomes (individual HIM 32), pH 7.4, CL′int(1), M1 formation, HIM 32, Vmax(1)/KMapp(1)): 730 µL/min/mg
microsomal CLint ([1]; human intestinal microsomes (pooled and nine individual HIM), pH 7.4, total intrinsic clearance [CL′int(1) + CL′int(2)] of M1 formation, range, HIM): 10 to 730 µL/min/mg
total intrinsic clearance of M1 formation by HIM relative to pooled HLM ([2]; HIM versus pooled HLM): at most 10%
Vmax(1) ([2]; M1 formation, HIM 1, 0.2 mg/ml protein): 0.12 nmol/min/mg protein
KMapp(1) ([2]; M1 formation, HIM 1, 0.2 mg/ml protein, biphasic): 0.8 µM
Vmax(1) ([2]; M1 formation, HIM 2, 0.1 mg/ml protein): 0.42 nmol/min/mg protein
KMapp(1) ([2]; M1 formation, HIM 2, 0.1 mg/ml protein, biphasic): 0.7 µM
Vmax(1) [2, 9]: 0.24 nmol/min/mg protein
KMapp(1) [2, 9]: 1.3 µM
Vmax(1) [2, 10]: 0.89 nmol/min/mg protein
KMapp(1) [2, 10]: 1.3 µM
KMapp(1) ([2]; M1 formation, HIM 12, 0.2 mg/ml protein): 2.3 µM
KMapp(1) ([2]; M1 formation, HIM 23A, 0.2 mg/ml protein, biphasic): 2.4 µM
Vmax(1) [2, 11]: 0.19 nmol/min/mg protein
KMapp(1) [2, 11]: 0.6 µM
Vmax(1) [2, 12]: 0.02 nmol/min/mg protein
KMapp(1) [2, 12]: 1.4 µM
Vmax(1) ([2]; M1 formation, HIM 32, 0.1 mg/ml protein): 0.44 nmol/min/mg protein
KMapp(1) ([2]; M1 formation, HIM 32, 0.1 mg/ml protein, 37°C): 0.6 µM
KMapp(1), average ([2]; M1 formation, nine individual HIM): 1.3 µM
Vmax(1) ([2]; M1 formation, pooled HIM, 0.2 mg/ml protein): 0.19 nmol/min/mg protein
KMapp(1) ([2]; M1 formation, pooled HIM, 0.2 mg/ml protein, biphasic): 0.7 µM
solubility in the incubation buffer [3]: limited
Structure (SMILES): CONC(=N)c1ccc(-c2ccc(-c3ccc(C(=N)NOC)cc3)o2)cc1 [DB289, 2,5-bis(4-amidinophenyl)furan-bis-O-methylamidoxime]
KMapp(1) [4]: 0.5 µM
variation in M1 formation rates (HLM): 4 fold and ~ 4 fold
coefficient of variation for Cmax [5]: approximately 50%
coefficient of variation for area under the curve [5]: approximately 50%
coefficient of variation for terminal half-life [5]: approximately 50%

Phase I metabolite detection (HPLC/UV) (pooled HIM): identified
Structure (SMILES): NC(=NO)c1ccc(-c2ccc(-c3ccc(C(N)=NO)cc3)o2)cc1 [M2]

Phase I metabolite detection (HPLC/UV) (pooled HIM): not detected
Structure (SMILES): N=C(N)c1ccc(-c2ccc(-c3ccc(C(=N)N)cc3)o2)cc1 [DB75, 2,5-bis(4-amidinophenyl) furan]

Phase I metabolite detection (HPLC/UV) (pooled HIM): identified
Structure (SMILES): CON=C(N)c1ccc(-c2ccc(-c3ccc(C(=N)N)cc3)o2)cc1 [M3]
